ChEMBL document CHEMBL1138602, “Discovery of sodium 6-[(5-chloro-2-{[(4-chloro-2-fluorophenyl)methyl]oxy}phenyl)methyl]-2-pyridinecarboxylate (GSK269984A) an EP(1) receptor antagonist for the treatment of inflammatory pain” (Bioorg Med Chem Lett, 2009)

How the values were obtained:
[1] = Clearance in Beagle dog blood at 1 mg/kg administered by intravenous infusion for 1 hr; assay type: ADME, organism-based, Canis lupus familiaris; parameters: dose 1 mg/kg, route intravenous
How it was run: (§1)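 Intravenous administration as a 1 h infusion of a 1 mg/kg dose. Rats were male Sprague-Dawley; dogs were beagle; monkeys were cynomolgus. Blood clearance, Vss and half-life determined.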

[2] = Drug level in blood of complete Freund's adjuvant induced rat inflammatory pain model at 10 mg/kg, bid measured after 1 hr on day 5; assay type: ADME, organism-based; parameters: dose 10 mg/kg; details: read-out: Drug uptake
How it was run: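 Satellite group dosed at 10 mg/kg b.i.d. for 5 days; blood sampled 1 h post-dose on day 1 and on day 5.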

[3] = Ratio of drug level in brain to blood in complete Freund's adjuvant-induced rat inflammatory pain model at 10 mg/kg, po administered after 23 hrs of adjuvant challenge measured after 1 hr; assay type: ADME, organism-based; parameters: dose 10 mg/kg, route oral; details: brain and blood
How it was run: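 Rat CFA inflammatory pain model: oral dosing at 1, 3 or 10 mg/kg 23 h after intraplantar adjuvant; blood and brain sampled 1 h post-dose from the same animal; Br:Bl ratio is the mean from three animals.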

[4] = Oral bioavailability in Beagle dog at 3 mg/kg; assay type: ADME, organism-based, Canis lupus familiaris; details: in vivo
How it was run: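 Single oral dose of 3 mg/kg in 1% (w/v) methylcellulose vehicle. Rats were male Sprague-Dawley; dogs were beagle. Bioavailability (Fpo) determined.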

[5] = Drug level in Landrace pig brain at 0.5 mg/kg/hr administered by infusion for 1 hrs; assay type: ADME, organism-based, Sus scrofa; details: intravenous, read-out: Drug uptake
How it was run: (§2)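 Landrace pig given a 1 h infusion; blood and brain concentrations measured in a single animal.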

[6] = Clearance in cynomolgus monkey blood at 1 mg/kg administered by intravenous infusion for 1 hr; assay type: ADME, organism-based, Macaca fascicularis; parameters: dose 1 mg/kg, route intravenous; how it was run: as §1
[7] = Drug level in brain of complete Freund's adjuvant-induced rat inflammatory pain model at 1 mg/kg, po administered after 23 hrs of adjuvant challenge measured after 1 hr; assay type: ADME, organism-based; parameters: dose 1 mg/kg, route oral; details: read-out: Drug uptake
How it was run: (§3)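 CFA rat study: oral doses of 1, 3 or 10 mg/kg given 23 h after intraplantar adjuvant, samples 1 h post-dose. Blood values are the mean from seven animals. Brain values are the mean from three animals.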

Rattus norvegicus = assay: Antianalgesic activity against complete Freund's adjuvant induced inflammatory pain in rat assessed as reversal of hypersensitivity dosed as po bid for 5 days measured after 1 hr on day 5; assay type: functional
[8] = Half life in Beagle dog at 1 mg/kg administered by intravenous infusion for 1 hr; assay type: ADME, organism-based, Canis lupus familiaris; parameters: dose 1 mg/kg, route intravenous; details: in vivo; how it was run: as §1
[9] = Volume of distribution at steady state in Beagle dog at 1 mg/kg administered by intravenous infusion for 1 hr; assay type: ADME, organism-based, Canis lupus familiaris; parameters: dose 1 mg/kg, route intravenous; details: in vivo, read-out: Vdss
[10] = Drug level in mouse blood at 0.5 mg/kg/hr administered by infusion for 12 hrs; assay type: ADME, organism-based; details: intravenous, read-out: Drug uptake
How it was run: (§4)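 Steady-state 12 h infusion at 5 mL/kg/h to reach a target dose of 0.5 mg/kg/h; blood and brain concentrations measured. Data are the mean from three animals.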

[11] = target: T1, Prostaglandin E2 receptor EP3 subtype (Homo sapiens, UniProt P43115); assay: Inhibition of EP3 receptor by FLIPR assay
T1 sequence (P43115 whole entry): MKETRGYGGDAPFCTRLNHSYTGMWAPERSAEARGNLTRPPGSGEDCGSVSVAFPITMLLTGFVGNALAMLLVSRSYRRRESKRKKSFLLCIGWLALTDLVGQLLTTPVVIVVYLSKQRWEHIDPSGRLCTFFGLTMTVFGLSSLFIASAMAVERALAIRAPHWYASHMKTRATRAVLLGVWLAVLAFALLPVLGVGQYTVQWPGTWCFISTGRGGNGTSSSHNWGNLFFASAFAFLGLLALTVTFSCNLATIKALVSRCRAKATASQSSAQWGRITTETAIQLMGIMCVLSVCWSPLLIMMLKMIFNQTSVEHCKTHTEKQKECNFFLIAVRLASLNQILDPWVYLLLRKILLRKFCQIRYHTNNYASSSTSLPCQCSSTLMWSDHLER

[12] = Solubility in FaSSIF after 0.5 hrs; assay type: physicochemical
How it was run: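 Solubility determined in water, FaSSIF and FeSSIF, all read at the 0.5 h time point.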

[13] = Drug level in rat blood at 0.5 mg/kg/hr administered by infusion for 12 hrs; assay type: ADME, organism-based; details: intravenous, read-out: Drug uptake; how it was run: as §4
[14] = Permeability from apical to basolateral side of dog MDCK2 cells over expressing MDR1 after 1 hr; assay type: ADME, cell-based, Canis lupus familiaris, MDCK-II; details: MDCK-MDR1, read-out: permeability
How it was run: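 MDCKII-MDR1 Pgp permeability assay; apical-to-basolateral Pexact permeability in nm/s, with efflux ratio also determined.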

Cytochrome P450 3A4 = Cytochrome P450 3A4 (Homo sapiens, UniProt P08684); assay: Inhibition of human CYP3A4; assay type: ADME
How it was run: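 Inhibition of metabolism of fluorometric substrates (Cypex protocol); IC50 values are the mean of three experiments ± standard deviation.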

[15] = target: T2, Prostaglandin G/H synthase 2 (Homo sapiens, UniProt P35354); assay: Inhibition of COX2
T2 sequence (P35354 whole entry): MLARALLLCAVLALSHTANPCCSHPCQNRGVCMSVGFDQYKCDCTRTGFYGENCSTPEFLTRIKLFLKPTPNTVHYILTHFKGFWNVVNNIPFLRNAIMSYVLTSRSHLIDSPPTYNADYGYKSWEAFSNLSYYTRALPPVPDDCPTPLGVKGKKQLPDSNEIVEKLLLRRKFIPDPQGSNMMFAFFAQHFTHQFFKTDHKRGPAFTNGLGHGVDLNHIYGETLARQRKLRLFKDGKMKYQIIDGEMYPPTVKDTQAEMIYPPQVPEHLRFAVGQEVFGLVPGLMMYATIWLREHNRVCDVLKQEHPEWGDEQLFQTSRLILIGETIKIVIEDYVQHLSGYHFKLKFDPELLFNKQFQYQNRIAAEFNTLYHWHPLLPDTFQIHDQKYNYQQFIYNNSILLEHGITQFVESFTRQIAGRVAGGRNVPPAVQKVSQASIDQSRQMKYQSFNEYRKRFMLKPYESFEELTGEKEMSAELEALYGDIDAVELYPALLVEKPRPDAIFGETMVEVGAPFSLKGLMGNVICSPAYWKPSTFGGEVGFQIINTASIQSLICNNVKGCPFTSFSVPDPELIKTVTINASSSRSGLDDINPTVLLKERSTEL

[16] = Ratio of drug level in brain to blood of Landrace pig at 0.5 mg/kg/hr administered by infusion for 1 hrs; details: brain and blood, intravenous
[17] = Drug level in Landrace pig blood at 0.5 mg/kg/hr administered by infusion for 1 hrs; assay type: ADME, organism-based, Sus scrofa; details: intravenous, read-out: Drug uptake; how it was run: as §2
[18] = Drug level in blood of complete Freund's adjuvant-induced rat inflammatory pain model at 10 mg/kg, po administered after 23 hrs of adjuvant challenge measured after 1 hr; assay type: ADME, organism-based; parameters: dose 10 mg/kg, route oral; details: read-out: Drug uptake; how it was run: as §3

Sequence of Cytochrome P450 3A4 (P08684 whole entry): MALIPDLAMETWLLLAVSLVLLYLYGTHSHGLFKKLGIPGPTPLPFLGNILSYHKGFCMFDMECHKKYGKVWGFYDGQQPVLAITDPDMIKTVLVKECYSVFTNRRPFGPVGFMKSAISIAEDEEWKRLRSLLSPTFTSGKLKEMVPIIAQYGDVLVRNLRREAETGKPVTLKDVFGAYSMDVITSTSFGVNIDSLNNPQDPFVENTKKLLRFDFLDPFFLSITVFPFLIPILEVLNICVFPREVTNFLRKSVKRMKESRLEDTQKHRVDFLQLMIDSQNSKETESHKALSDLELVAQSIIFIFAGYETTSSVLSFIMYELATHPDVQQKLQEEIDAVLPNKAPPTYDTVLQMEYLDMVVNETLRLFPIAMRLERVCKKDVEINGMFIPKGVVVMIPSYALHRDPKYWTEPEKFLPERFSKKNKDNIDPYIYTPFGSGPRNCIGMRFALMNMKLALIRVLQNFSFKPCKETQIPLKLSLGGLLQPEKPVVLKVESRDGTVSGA

O=C([O-])c1cccc(Cc2cc(Cl)ccc2OCc2ccc(Cl)cc2F)n1.[Na+] showed a clearance [1] of 18 mL/min/kg, a concentration at 1 h [2] of 2610 nM and a Kp at 1 h [3] of 0.39. It also gave a bioavailability [4] of 39%, a concentration at 1 h [5] of 627 nM and a clearance [6] of 41 mL/min/kg. The concentration at 1 h [7] was 60 nM, the ED50 (Rattus norvegicus) was 3 mg/kg and the half-life [8] was 1.1 h. It also gave a Vd [9] of 0.6 L/kg, a concentration at 12 h [10] of 199 nM and a pKi [11] of 5.9. For the same compound, the solubility at 0.5 h [12] was 60 µg/mL, the concentration at 12 h [13] was 955 nM and the Papp A→B at 1 h [14] was 70 ×10⁻⁶ cm/s. The IC50 (Cytochrome P450 3A4) was ≥ 100 µM, the IC50 [15] was > 100 µM and the Kp at 1 h [16] was 0.27. The concentration at 1 h [17] was 2300 nM and the concentration at 1 h [18] was 1510 nM.
